Data as given in ChEMBL document CHEMBL1159207, “Structure and antimicrobial activity of diterpenes from the roots of Plectranthus hereroensis” (1994).
In brackets after ≈: the same amount, converted by molar mass.

Assays:
Staphylococcus aureus = experiment: Antimicrobial activity against Staphylococcus aureus by twofold serial broth microdilution assay; format: functional
Procedure, shortened: (§1)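 Twofold serial broth microdilution in sterile Mueller-Hinton broth, over 500 µg/ml to 7.8 µg/ml. Samples were added as solutions in Me₂CO or MeOH, with solvent blanks included. After 24 h at 37°, MIC was taken as the lowest concentration that inhibited growth.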

Vibrio cholerae = experiment: Antimicrobial activity against Vibrio cholerae by twofold serial broth microdilution assay; format: functional
Enterococcus faecalis = experiment: Antimicrobial activity against Streptococcus faecalis by twofold serial broth microdilution assay; format: functional; procedure, shortened: as §1
Escherichia coli = experiment: Antimicrobial activity against Escherichia coli by twofold serial broth microdilution assay; format: functional; procedure, shortened: as §1
Shigella dysenteriae = experiment: Antimicrobial activity against Shigella dysenteriae by twofold serial broth microdilution assay; format: functional
Salmonella typhimurium = experiment: Antimicrobial activity against Salmonella Typhimurium by twofold serial broth microdilution assay; format: functional, Salmonella enterica subsp. enterica serovar Typhimurium; details: Salmonella enterica; procedure, shortened: as §1
Pseudomonas aeruginosa = experiment: Antimicrobial activity against Pseudomonas aeruginosa by twofold serial broth microdilution assay; format: functional; procedure, shortened: as §1
Candida albicans = experiment: Antimicrobial activity against Candida albicans by twofold serial broth microdilution assay; format: functional
Procedure, shortened: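 Samples were added as Me₂CO or MeOH solutions, with solvent blanks. Incubation was 24 h at 37°. MIC was the lowest concentration preventing visible growth of the organism.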

| SMILES | MIC (Staphylococcus aureus) | MIC (Vibrio cholerae) | MIC (Enterococcus faecalis) | MIC (Escherichia coli) | MIC (Shigella dysenteriae) | MIC (Salmonella typhimurium) | MIC (Pseudomonas aeruginosa) | MIC (Candida albicans) |
| --- | --- | --- | --- | --- | --- | --- | --- | --- |
| CC(C)C1=C(O)C(=O)C2=C(C1=O)[C@H](O)C[C@H]1C(C)(C)CCC[C@]21C [HORMINONE] | 7.8 µg/mL (≈ 23.5 µM) | 7.8 µg/mL (≈ 23.5 µM) | ≥ 500 µg/mL | ≥ 500 µg/mL | ≥ 500 µg/mL | ≥ 500 µg/mL | 250 µg/mL (≈ 752 µM) | 250 µg/mL (≈ 752 µM) |
| C=CCC1=C(O)C(=O)C2=C(C1=O)[C@H](O)C[C@H]1C(C)(C)CCC[C@]21C | – | – | ≥ 500 µg/mL | ≥ 500 µg/mL | ≥ 500 µg/mL | ≥ 500 µg/mL | 250 µg/mL (≈ 757 µM) | 125 µg/mL (≈ 378 µM) |
